Calls of active or inactive are those of the source. No cut-off for these calls is given here.
Legend:
Klebsiella pneumoniae = assay: Growth inhibition of multidrug-resistant Klebsiella pneumoniae ATCC 700603 at 32 ug/ml after 18 hrs; assay type: functional; conditions: ATCC 700603, 18 h, read-out: GI
In short: (§1)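 Mid-log cultures in cation-adjusted Mueller Hinton broth were added at 5×10^5 CFU/mL to wells at a final compound concentration of 32 μg/mL. Plates stood at 37 °C for 18 h. Growth was read by OD600, and % inhibition was computed against media-only and untreated-bacteria controls.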

Staphylococcus aureus = assay: Growth inhibition of methicillin-resistant Staphylococcus aureus ATCC 43300 at 32 ug/ml after 18 hrs; assay type: functional; conditions: ATCC 43300, 18 h, read-out: GI; in short: as §1
Lipid bilayer = assay: Induction of pore formation in POPC vesicles at 20 uM after 3 hrs by carboxyfluorescein dye leakage assay; conditions: in the assay text read “after 3 mins” for “after 3 hrs”
In short: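 POPC or DOPC liposomes were hydrated in 10 mM HEPES, 100 mM KCl, pH 7.4, containing 50 mM carboxyfluorescein. Size was checked by dynamic light scattering, and vesicles were used at 2.2×10^10 per mL. Peptide at 20 μM was equilibrated with vesicles for 3 min, and dye leakage was measured.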

Candida albicans = assay: Growth inhibition of Candida albicans ATCC 90028 at 32 ug/ml after 24 hrs by OD530 light-scattering microspectrophotometric method; conditions: ATCC 90028, 24 h, read-out: GI
Pseudomonas aeruginosa = assay: Growth inhibition of Pseudomonas aeruginosa ATCC 27853 at 32 ug/ml after 18 hrs; assay type: functional; conditions: ATCC 27853, 18 h, read-out: GI
In short: (§2)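 Mid-log cultures were prepared as above and seeded at 5×10^5 CFU/mL with compound at a final 32 μg/mL, then held static at 37 °C for 18 h. Growth was read as OD600. Percent inhibition was calculated against media-only and bacteria-only controls on the same plate.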

Escherichia coli = assay: Growth inhibition of Escherichia coli ATCC 25922 at 32 ug/ml after 18 hrs; assay type: functional; conditions: ATCC 25922, 18 h, read-out: GI; in short: as §2
Cryptococcus neoformans = assay: Growth inhibition of Cryptococcus neoformans H99 ATCC 208821 at 32 ug/ml after 24 hrs by resazurin dye-based microspectrophotometric assay; assay type: functional; conditions: var. grubii H99 ATCC 208821, 24 h, read-out: GI
In short: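 Yeasts were grown 3 days on YPD agar at 30 °C, suspended from five colonies and diluted in YNB broth to a final 2.5×10^3 CFU/mL. Compound at a final 32 μg/mL; incubated 24 h at 35 °C without shaking. C. albicans was read at OD530. C. neoformans was read as OD600–570 after resazurin (0.001% final) and a further 2 h at 35 °C. Fluconazole was the standard.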

Acinetobacter baumannii = assay: Growth inhibition of Acinetobacter baumannii ATCC 19606 at 32 ug/ml after 18 hrs; assay type: functional; conditions: ATCC 19606 = CIP 70.34 = JCM 6841, 18 h, read-out: GI; in short: as §2
Erythrocyte = assay: Hemolytic activity against human RBC after 1 hr by Drabkin's assay; assay type: ADME, cell-based
[1] = Hemolytic activity against human RBC at 50 uM after 1 hr by Drabkin's assay relative to control; assay type: ADME, cell-based, Erythrocyte; conditions: human red blood cells (erythrocytes), read-out: Activity
[2] = Hemolytic activity against human RBC at 100 uM after 1 hr by Drabkin's assay relative to control; assay type: ADME, cell-based, Erythrocyte; conditions: human red blood cells (erythrocytes), read-out: Activity
[3] = Hemolytic activity against human RBC at 0.39 uM after 1 hr by Drabkin's assay relative to control; assay type: ADME, cell-based, Erythrocyte; conditions: human red blood cells (erythrocytes), read-out: Activity
[4] = Hemolytic activity against human RBC at 1.56 uM after 1 hr by Drabkin's assay relative to control; assay type: ADME, cell-based, Erythrocyte; conditions: human red blood cells (erythrocytes), read-out: Activity
[5] = Hemolytic activity against human RBC at 3.125 uM after 1 hr by Drabkin's assay relative to control; assay type: ADME, cell-based, Erythrocyte; conditions: human red blood cells (erythrocytes), read-out: Activity
[6] = Hemolytic activity against human RBC at 12.5 uM after 1 hr by Drabkin's assay relative to control; assay type: ADME, cell-based, Erythrocyte; conditions: human red blood cells (erythrocytes), read-out: Activity
[7] = Hemolytic activity against human RBC at 6.25 uM after 1 hr by Drabkin's assay relative to control; assay type: ADME, cell-based, Erythrocyte; conditions: human red blood cells (erythrocytes), read-out: Activity
[8] = Hemolytic activity against human RBC at 25 uM after 1 hr by Drabkin's assay relative to control; assay type: ADME, cell-based, Erythrocyte; conditions: human red blood cells (erythrocytes), read-out: Activity
[9] = Hemolytic activity against human RBC at 0.78 uM after 1 hr by Drabkin's assay relative to control; assay type: ADME, cell-based, Erythrocyte; conditions: human red blood cells (erythrocytes), read-out: Activity

In the case of `O=C(OCc1ccccc1)N1CCCN1C(=O)[C@@H]1CCCN1C(=O)N1CCCN1C(=O)[C@@H]1CCCN1C(=O)N1CCCN1C(=O)[C@@H]1CCCN1C(=O)N1CCCN1C(=O)[C@@H]1CCCN1C(=O)N1CCCN1C(=O)[C@@H]1CCCN1C(=O)N1CCCN1C(=O)[C@@H]1CCCN1C(=O)N1CCCN1C(=O)[C@@H]1CCCN1C(=O)N1CCCN1C(=O)[C@@H]1CCCN1`, the inhibition of growth at 32 µg/mL (Klebsiella pneumoniae) is reported as 14.8%, the inhibition of growth at 32 µg/mL (Staphylococcus aureus) is reported as 28.6% and the Activity (Lipid bilayer) is reported as “inactive”. It also gave an inhibition of growth at 32 µg/mL (Candida albicans) of 4.07%, an inhibition of growth at 32 µg/mL (Pseudomonas aeruginosa) of -2.53% and an inhibition of growth at 32 µg/mL (Escherichia coli) of 14.8%. It also gave an inhibition of growth at 32 µg/mL (Cryptococcus neoformans) of 0.967% and an inhibition of growth at 32 µg/mL (Acinetobacter baumannii) of 38.4%.
For `CC(C)(C)OC(=O)[C@@H]1CCCN1C(=O)N1CCCN1C(=O)[C@@H]1CCCN1C(=O)N1CCCN1C(=O)[C@@H]1CCCN1C(=O)N1CCCN1C(=O)[C@@H]1CCCN1C(=O)N1CCCN1`, the inhibition of growth at 32 µg/mL (Klebsiella pneumoniae) was 4.07%, the inhibition of growth at 32 µg/mL (Staphylococcus aureus) was 5.04% and the Activity (Erythrocyte) was “Dose-dependent effect”. For the same compound, the Activity (Lipid bilayer) was “inactive”, the inhibition of growth at 32 µg/mL (Candida albicans) was 4.64% and the inhibition of growth at 32 µg/mL (Pseudomonas aeruginosa) was 4.45%. The inhibition of growth at 32 µg/mL (Escherichia coli) was 4.06%, the inhibition of growth at 32 µg/mL (Cryptococcus neoformans) was -4.84% and the inhibition of growth at 32 µg/mL (Acinetobacter baumannii) was -8.79%.
In the case of `Cl.O=C(OCc1ccccc1)N1CCCN1C(=O)[C@@H]1CCCN1C(=O)N1CCCN1C(=O)[C@@H]1CCCN1C(=O)N1CCCN1C(=O)[C@@H]1CCCN1C(=O)N1CCCN1C(=O)[C@@H]1CCCN1`, the inhibition of growth at 32 µg/mL (Klebsiella pneumoniae) is reported as 0.27%, the inhibition of growth at 32 µg/mL (Staphylococcus aureus) is reported as 23.8% and the Activity (Erythrocyte) is reported as “Dose-dependent effect”. For the same compound, the hemolysis at 1 h, 50 µM [1] was -0.013%, the inhibition of growth at 32 µg/mL (Candida albicans) was 4.48% and the inhibition of growth at 32 µg/mL (Pseudomonas aeruginosa) was -10.1%. It also gave a hemolysis at 1 h, 100 µM [2] of 0.045%, an inhibition of growth at 32 µg/mL (Escherichia coli) of 0.27% and an inhibition of growth at 32 µg/mL (Cryptococcus neoformans) of -1.33%. It also gave an inhibition of growth at 32 µg/mL (Acinetobacter baumannii) of 34.9%.
For `CC(C)(C)OC(=O)[C@@H]1CCCN1C(=O)N1CCCN1C(=O)[C@@H]1CCCN1C(=O)N1CCCN1C(=O)[C@@H]1CCCN1C(=O)N1CCCN1C(=O)[C@@H]1CCCN1C(=O)N1CCCN1C(=O)[C@@H]1CCCN1C(=O)N1CCCN1C(=O)[C@@H]1CCCN1C(=O)N1CCCN1C(=O)[C@@H]1CCCN1C(=O)N1CCCN1C(=O)[C@@H]1CCCN1C(=O)N1CCCN1.Cl`, the hemolysis at 1 h, 0.39 µM [3] was -0.181%, the hemolysis at 1 h, 1.56 µM [4] was 0% and the Activity (Erythrocyte) was “Dose-dependent effect”. It also gave a hemolysis at 1 h, 3.125 µM [5] of -0.361%, a hemolysis at 1 h, 50 µM [1] of 0% and a hemolysis at 1 h, 100 µM [2] of -0.181%. It also gave a hemolysis at 1 h, 12.5 µM [6] of 0.181%, a hemolysis at 1 h, 6.25 µM [7] of 0% and a hemolysis at 1 h, 25 µM [8] of -0.271%. The hemolysis at 1 h, 0.78 µM [9] was -0.903%.
With `CC(C)(C)OC(=O)[C@@H]1CCCN1C(=O)N1CCCN1C(=O)[C@@H]1CCCN1C(=O)N1CCCN1C(=O)[C@@H]1CCCN1C(=O)N1CCCN1C(=O)[C@@H]1CCCN1C(=O)N1CCCN1C(=O)[C@@H]1CCCN1C(=O)N1CCCN1C(=O)[C@@H]1CCCN1C(=O)N1CCCN1C(=O)[C@@H]1CCCN1C(=O)N1CCCN1C(=O)[C@@H]1CCCN1C(=O)N1CCCN1` the Activity (Lipid bilayer) was “inactive”.
In the case of `CC(C)(C)OC(=O)N1CCC[C@H]1C(=O)N1CCCN1C(=O)N1CCC[C@H]1C(=O)N1CCCN1C(=O)N1CCC[C@H]1C(=O)N1CCCN1C(=O)N1CCC[C@H]1C(=O)N1CCCN1C(=O)OCc1ccccc1`, the hemolysis at 1 h, 0.39 µM [3] is reported as 0.227%, the hemolysis at 1 h, 1.56 µM [4] is reported as 0.189% and the Activity (Erythrocyte) is reported as “Dose-dependent effect”. It also gave a hemolysis at 1 h, 3.125 µM [5] of 0.038%, a hemolysis at 1 h, 50 µM [1] of -0.379% and a hemolysis at 1 h, 100 µM [2] of 0%. The hemolysis at 1 h, 12.5 µM [6] was 0.038%, the hemolysis at 1 h, 6.25 µM [7] was -0.152% and the hemolysis at 1 h, 25 µM [8] was 0.227%. It also gave a hemolysis at 1 h, 0.78 µM [9] of 0.189%.
